Assay results as given in ChEMBL document CHEMBL1759877, “Identification and evaluation of soft coral diterpenes as inhibitors of HIF-2α induced gene expression” (Bioorg Med Chem Lett, 2011).

What was measured:
[1] = Cytotoxicity against human 786-O cells by XTT assay; type: functional, cell-based; settings: 786-0
[2] = molecular target: Endothelial PAS domain-containing protein 1 (Homo sapiens, UniProt Q99814); test: Inhibition of HIF-2alpha activity in human 786-O cells by luciferase assay; type: cell-based
Method in brief: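 Cells seeded at 5000 per well and allowed to attach overnight, then exposed to test samples or controls the next day. Incubation lasted one day so the HIF-2 signal could drop. Luciferin was then added to the cells and the luciferase signal read.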

Chain of Endothelial PAS domain-containing protein 1 (Q99814 whole entry, the tested form may be a part): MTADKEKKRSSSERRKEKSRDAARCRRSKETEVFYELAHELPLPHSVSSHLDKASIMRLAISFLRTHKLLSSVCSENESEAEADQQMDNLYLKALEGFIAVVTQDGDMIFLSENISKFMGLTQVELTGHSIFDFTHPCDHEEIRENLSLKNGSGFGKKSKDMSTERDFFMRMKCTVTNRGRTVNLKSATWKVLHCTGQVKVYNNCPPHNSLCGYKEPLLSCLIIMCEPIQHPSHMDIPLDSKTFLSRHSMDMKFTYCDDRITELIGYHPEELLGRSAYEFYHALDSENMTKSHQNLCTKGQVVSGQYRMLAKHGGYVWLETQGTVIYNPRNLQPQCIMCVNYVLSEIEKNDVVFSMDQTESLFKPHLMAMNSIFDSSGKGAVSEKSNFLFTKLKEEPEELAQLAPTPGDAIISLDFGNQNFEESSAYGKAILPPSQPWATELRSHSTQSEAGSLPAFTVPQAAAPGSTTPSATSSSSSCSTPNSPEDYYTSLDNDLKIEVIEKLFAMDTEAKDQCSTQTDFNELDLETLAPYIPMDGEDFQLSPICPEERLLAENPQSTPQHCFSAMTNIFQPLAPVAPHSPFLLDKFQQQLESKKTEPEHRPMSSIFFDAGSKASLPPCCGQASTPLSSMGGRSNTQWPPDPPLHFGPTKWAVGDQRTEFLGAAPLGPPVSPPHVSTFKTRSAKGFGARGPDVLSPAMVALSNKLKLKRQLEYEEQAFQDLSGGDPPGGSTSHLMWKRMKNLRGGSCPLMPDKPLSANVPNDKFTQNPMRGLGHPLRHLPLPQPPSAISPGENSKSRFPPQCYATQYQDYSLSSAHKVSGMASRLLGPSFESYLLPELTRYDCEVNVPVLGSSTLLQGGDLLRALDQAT

| SMILES | EC50 ([2]; read-out: EC50) | EC50 [2] | IC50 ([1]; Homo sapiens, read-out: IC50) | IC50 [1] |
| --- | --- | --- | --- | --- |
| C=C1C[C@@H](O)/C=C(/C)CC[C@@H]2C([C@@H](OC(C)=O)[C@H](C=C(C)C)OC(C)=O)=CO[C@H](OC(C)=O)[C@@H]12 | 6.2 µM |  | 26.3 µM |  |
| C/C1=C\C=C(\C(C)C)CCC2=CCC[C@](C)(OC2=O)[C@H](O)CC1 |  | Not Active |  | Not Active |
| C=C(C)/C1=C/C=C(\C)CC[C@@H](O)[C@]2(C)CCC=C(CC1)C(=O)O2 (relative stereo) |  | Not Active |  | Not Active |
| C=C(C)[C@@H]1CC(=O)/C(C)=C/CC/C(C)=C/CC[C@]2(C)O[C@@H]2C1 | 108 µM |  | 147 µM |  |
| C=C1CC/C=C(/C)CC[C@@H]2C([C@@H](OC(C)=O)[C@H](C=C(C)C)OC(C)=O)=CO[C@H](OC(C)=O)[C@@H]12 | 3.4 µM |  | 5.2 µM |  |
| C=C1CC[C@H](OO)C(=C)CC[C@@H]2C([C@@H](OC(C)=O)[C@H](C=C(C)C)OC(C)=O)=CO[C@H](OC(C)=O)[C@@H]12 | 11.8 µM |  | 14.2 µM |  |

Further lines, with some results ahead:

| EC50 ([2]; read-out: EC50) | EC50 [2] | SMILES | IC50 ([1]; Homo sapiens, read-out: IC50) | IC50 [1] |
| --- | --- | --- | --- | --- |
|  | Not Active | C/C1=C\CC[C@]2(C)O[C@@H]2CC/C(C)=C/C=C(/C(C)(C)O)CC1 |  | Not Active |
| 149 µM |  | COC(C)(C)/C1=C/C=C(\C)CC[C@H]2O[C@@]2(C)CC/C=C(\C)CC1 (relative stereo) | 134 µM |  |
| 183 µM |  | CC1=C2CC/C(C)=C/CC[C@]3(C)O[C@@H]3CC/C(C)=C/[C@H]2OC1 | 291 µM |  |
